Measured values of several laboratories.
Protocols differ between the studies behind these lines.
Target: Mitogen-activated protein kinase 1 (MAPK1, Homo sapiens, UniProt P28482)

SMILES | effect on | mode | technique | tested at | endpoint | result
Cc1ccc(NC(=O)c2ccc(CN3CCN(C)CC3)cc2)cc1Nc1nc(-c2cccnc2)cs1 | cell-free assay |  |  | 0.5 µM | remaining signal | 91.6%
CC(C)(O)[C@H]1CC[C@H](Nc2ccc3ncc(-c4cccc(C(F)(F)F)c4)n3n2)CC1 | enzyme activity | inhibitor |  | 1 µM | remaining activity | 96%
Cn1c(=O)n(-c2ccc(C(C)(C)C#N)cc2)c2c3cc(-c4cnc5ccccc5c4)ccc3ncc21 | enzyme activity | inhibitor |  | 10 µM | remaining activity | 114%
CCOCCn1cc(C(=O)Nc2ccc(-n3nc(-c4cccnc4)cc3C(F)(F)F)cn2)ccc1=O | cell-free assay |  | competition with immobilised ligand | 1 µM | remaining binding | 100%
Cc1cc(NC(=O)c2cccc3cc(-c4cccc5[nH]nc(N)c45)ccc23)ccc1F | enzyme activity | inhibitor |  | 0.1 µM | activity vs control | 100%
Cc1cnc(NC2CCOCC2)nc1-n1cnc(C(=O)NC(CN)c2cc(F)cc(Cl)c2)c1 (stereo not shown) | enzyme activity | inhibitor | radiometric | 1 µM | remaining activity | 2%
C[C@H](c1ccnc(Nc2nc3ccc(-c4cc(N(C)C)ncn4)cc3[nH]2)c1)N1CCN(C(=O)CC(F)(F)F)CC1 | cell-free assay |  | competition with immobilised ligand | 0.1 µM | remaining binding | 78%
O=C1Nc2ccc(Cl)cc2C1=Cc1cc(Cl)c(O)c(Cl)c1 | cell-free assay |  |  | 0.5 µM | remaining signal | 84.3%
CC(C)(C)c1nc(-c2cccc(NS(=O)(=O)c3c(F)cccc3F)c2F)c(-c2ccnc(N)n2)s1 | enzyme activity | inhibitor | radiometric | 1 µM | remaining activity | 88%
O=C1NC(=O)c2cc(Nc3ccc(F)cc3)c(Nc3ccc(F)cc3)cc21 | cell-free assay |  |  | 0.5 µM | remaining signal | 121%
CC(C)c1ccc(NC(=O)c2cccs2)c(-c2nc3ccccc3[nH]c2=O)c1 | enzyme activity | inhibitor |  | 1 µM | activity vs control | 110%
CO[C@@H](C)c1c(Nc2ccc([C@@H](N(C)C(=O)C3CCS(=O)(=O)CC3)C(F)(F)F)cc2)cnc2cc(Cl)nn12 | cell-free assay |  | competition with immobilised ligand | 1 µM | remaining binding | 100%
CCN(CC)CCNC(=O)c1c(C)[nH]c(/C=C2\C(=O)Nc3ccc(F)cc32)c1C | enzyme activity | inhibitor |  | 0.3 µM | inhibition | -6%
CC1=C(C#N)C(c2ccc3c(c2)c(NC(=O)c2ccccc2C)nn3C)C(C#N)=C(C)N1 | cell-free assay |  | competition with immobilised ligand | 1 µM | remaining binding | 80%
Nc1[nH]nc2nnc(-c3c(-c4ccccc4)nn4ccccc34)cc12 | cell-free assay |  |  | 0.5 µM | remaining signal | 87.2%
C[C@H](c1ccc(F)cc1)N(Cc1cccc(C(=O)O)c1)C(=O)c1cnc2ccccc2c1 | cell-free assay |  | competition with immobilised ligand | 1 µM | remaining binding | 99%
Cc1ccc(NC(=O)c2ccc(C)c(C(F)(F)F)c2)cc1C#Cc1nn(C2CCC(O)CC2)c2ncnc(N)c12 (stereo not shown) | cell-free assay |  |  | 10 µM | remaining signal | 108%

SMILES | effect on | mode | technique | tested at | endpoint | result
CN([C@@H]1CCc2c(CC(=O)O)c3cc(S(C)(=O)=O)ccc3n2C1)S(=O)(=O)c1ccc(F)cc1 | cell-free assay |  | competition with immobilised ligand | 1 µM | remaining binding | 77%
CSc1nc(C)c(-c2ccnc(Nc3ccc(N4CCOCC4)cc3)c2)[nH]1 | enzyme activity | inhibitor |  | 10 µM | inhibition | 5.3%
CN(C)C1CCN(CC#Cc2nn(C3CCCC3)c3nc(NCc4ccccc4)ncc23)C1 (stereo not shown) | enzyme activity | inhibitor | FRET | 1 µM | inhibition | 7%
O=C(Nc1cnn(-c2csc(C(=O)NC3COC3)c2)c1)Nc1c(F)cccc1Cl | enzyme activity | inhibitor |  | 5 µM | remaining activity | 85.9%
CC/C(=N\NC(=O)NCc1cccc(O)c1)c1ccc(O)c(C)c1O | enzyme activity | inhibitor |  | 0.1 µM | inhibition | -10.1%
COc1cc(Cl)c(C(=O)N[C@@H](CN[C@H]2CC[C@@H](N)CC2)Cc2ccc(C#N)cc2)cc1-c1ccc(CN[C@H](C)c2ccc(C)cc2)o1 | enzyme activity | inhibitor |  | 1 µM | remaining activity | 92%
COc1cc(Nc2cnc(C#N)c(O[C@H](C)CN(C)C)n2)ncc1-c1cnn(C)c1 | enzyme activity | inhibitor | radiometric | 10 µM | remaining activity | 80%
CCN(CC)c1ccc(C2=NNC(=O)CC2C)cc1[N+](=O)[O-] (stereo not shown) | enzyme activity | inhibitor |  | 10 µM | remaining activity | 100%
CNCc1ccccc1-c1csc([C@@H](C)Nc2nc(C)nc3cc(OC)c(OC)cc23)c1 | cell-free assay |  | competition with immobilised ligand | 1 µM | remaining binding | 78%
Cc1ccc(Nc2nccc(N(C)c3ccc4c(C)n(C)nc4c3)n2)cc1S(N)(=O)=O | enzyme activity | inhibitor |  | 0.3 µM | inhibition | -1%
Cc1ccc(-n2nc(C(C)(C)C)cc2NC(=O)Nc2ccc(OCCN3CCOCC3)c3ccccc23)cc1 | enzyme activity | inhibitor |  | 10 µM | inhibition | -10%
Oc1cccc(-c2nc(N3CCOCC3)c3oc4ncccc4c3n2)c1 | enzyme activity | inhibitor |  | 10 µM | remaining activity | 106%
Nc1nc(NC2CCCCC2)sc1C(=O)c1ccccc1 | enzyme activity | inhibitor |  | 10 µM | remaining activity | 16%
CCOc1cc(-c2nncn2C)ccc1Nc1ncc2cc(C)nc(NCC(C)(C)C)c2n1 | enzyme activity | inhibitor | FRET | 1 µM | inhibition | < 15%
COc1cc2ncnc(Nc3ccc(Oc4ccccc4)c(C)c3C)c2cc1OC | enzyme activity | inhibitor |  | 1 µM | inhibition | -2%
Cc1noc([C@H]2C[C@@H](c3ccc(C(F)(F)F)cc3)CN(C(=O)N3CCS(=O)(=O)C3)C2)n1 | cell-free assay |  | competition with immobilised ligand | 1 µM | remaining binding | 100%
COc1cc2ncnc(Nc3ccc(F)c(Cl)c3)c2cc1OCCCN1CCOCC1 | cell-free assay |  |  | 0.5 µM | remaining signal | 103%
